# Assay results gathered from unrelated publications.
# Each line is one published result; the experiments were not run side by side.
# Sample: plasma
Compound,test system,conditions,half-life [h]
Cn1cnc(Cn2c(=O)[nH]/c(=N\c3cc4cn(C)nc4cc3Cl)n(Cc3cc(F)c(F)cc3F)c2=O)n1,male Sprague-Dawley rat,"oral, 25 mg/kg",3.86
Cl.Cl.O=C(CCN1CCCCC1)c1ccc(-c2ccc(C(=O)CCN3CCCCC3)cc2)cc1,Sprague-Dawley rat,"intravenous, 5 mg/kg",0.08
O=C(Nc1cccnn1)N1CCN([C@@H]2CCOc3cc(C(F)(F)F)ccc32)CC1,male Sprague-Dawley rat,"oral, 0.3 mg/kg",3.3
Cc1ncc(C)n2nc(/C=C/c3nc(N4CCCC4)cc(N4CCOCC4)n3)nc12,male Sprague-Dawley rat,"intravenous, 0.1 mg/kg",4.6
CSCC[C@H](NC(=O)COCCOCCNC(=O)COCCOCCNC(=O)CC[C@H](NC(=O)CCCCCCCCCCCCCCCCC(=O)O)C(=O)O)C(=O)N[C@H]1CSSC[C@@H](C(=O)NCC(=O)N[C@@H](CO)C(=O)NCC(=O)N[C@@H](CO)C(=O)N[C@@H](CC(=O)O)C(=O)N[C@@H](Cc2ccc(O)cc2)C(=O)N[C@@H](CCCCN)C(=O)N[C@@H](CC(=O)O)C(=O)N[C@@H](CC(=O)O)C(=O)N[C@@H](CC(=O)O)C(=O)N[C@@H](CC(=O)O)C(=O)N[C@@H](CCCCN)C(N)=O)NC(=O)[C@H](Cc2ccccc2)NC(=O)[C@@H]2CCCN2C(=O)[C@H](Cc2c[nH]c3ccccc23)NC(=O)[C@H](CC(C)C)NC(=O)[C@H](CCSC)NC(=O)[C@H](Cc2c[nH]cn2)NC(=O)[C@H](Cc2ccccc2)NC(=O)[C@H](Cc2c[nH]cn2)NC(=O)[C@H]([C@@H](C)O)NC(=O)[C@H](Cc2ccccc2)NC1=O,male Sprague-Dawley rat,intravenous,10.7
[2H]C([2H])(c1cc(F)c(F)cc1F)n1c(=O)n(Cc2ncn(C)n2)c(=O)[nH]/c1=N\c1cc2cn(C)nc2cc1Cl,male Sprague-Dawley rat,"oral, 25 mg/kg",4.16
N=c1c2c(-c3ccccc3)c(-c3ccccc3)n(Cc3ccccc3)c2ncn1[C@H]1CC[C@H](O)CC1,male Sprague-Dawley rat,"oral, 2 mg/kg, single dose",8.9
CCCCCn1cc(C(=O)Nc2cccc3ccccc23)c2ccccc21,male Long-Evans rat,"intraperitoneal, 3 mg/kg",11.6
CCCC[C@@H]1NC(=O)[C@H](Cc2ccc(O)cc2)NC(=O)[C@@H]2CCCN2C(=O)[C@H](CC(=O)O)NC(=O)[C@H](C)NC(=O)[C@H](Cc2ccccc2)NC(=O)[C@@H]2CSCCC(=O)N3CN(CN(C3)C(=O)CCSC[C@@H](C(=O)N[C@@H](CNC(=O)CCc3cn(CCOCCOCCOCCN(CCOCCOCCOCCC(=O)N[C@H]4CSCCC(=O)N5CN6CN(C5)C(=O)CCSC[C@H](NC(=O)[C@@H](CC(=O)O)NC(=O)[C@H](Cc5cccc7ccccc57)NC(=O)[C@@H]5CCCN5C4=O)C(=O)N[C@@H](CCSC)C(=O)N[C@@H](CCCCNC(=N)N)C(=O)N[C@@H](CC(=O)O)C(=O)N[C@@H](Cc4c[nH]c5ccccc45)C(=O)N[C@@H](CO)C(=O)N[C@@H]([C@@H](C)O)C(=O)N4CCC[C@H]4C(=O)N4C[C@H](O)C[C@H]4C(=O)N[C@@H](Cc4c[nH]c5ccccc45)C(=O)N[C@H](C(N)=O)CSCCC6=O)CCOCCOCCOCCn4cc(CCC(=O)NC[C@H](NC(=O)[C@@H]5CSCCC(=O)N6CN7CN(C6)C(=O)CCSC[C@H](NC(=O)[C@H](Cc6ccc(O)cc6)NC(=O)[C@@H]6CCCN6C(=O)[C@@H](C)NC(=O)[C@H](CCC(=O)O)NC(=O)[C@@H]6CCCN6C(=O)[C@H](CC(C)(C)C)NC(=O)[C@@H](NC(C)=O)CSCCC7=O)C(=O)N[C@@H](Cc6ccccc6)C(=O)N[C@@H](C)C(=O)N[C@@H](CC(=O)O)C(=O)N6CCC[C@H]6C(=O)N[C@@H](Cc6ccc(O)cc6)C(=O)N[C@@H](CCCC)C(=O)N5)C(N)=O)nn4)nn3)C(N)=O)NC1=O)C(=O)CCSC[C@H](NC(C)=O)C(=O)N[C@@H](CC(C)(C)C)C(=O)N1CCC[C@H]1C(=O)N[C@@H](CCC(=O)O)C(=O)N[C@H](C)C(=O)N1CCC[C@H]1C(=O)N[C@@H](Cc1ccc(O)cc1)C(=O)N2,rat,"intravenous, 2 mg/kg",3.6
O=C([O-])C(=O)[O-].[NH-][C@@H]1CCCC[C@H]1[NH-].[Pt+4] (relative stereo),rat,"intravenous, 5 mg/kg",3.1
CCCC[C@@H]1NC(=O)[C@H](Cc2ccc(O)cc2)NC(=O)[C@@H]2CCCN2C(=O)[C@H](CC(=O)O)NC(=O)[C@H](C)NC(=O)[C@H](Cc2ccccc2)NC(=O)[C@@H]2CSCCC(=O)N3CN(CN(C3)C(=O)CCSC[C@H](NC(C)=O)C(=O)N[C@@H](CC(C)(C)C)C(=O)N[C@@H](CCC(=O)O)C(=O)N[C@@H](CCC(=O)O)C(=O)N[C@H](CCCCNC(=O)CCc3cn(CCOCCOCCOCCN(CCOCCOCCOCCC(=O)N[C@H]4CSCCC(=O)N5CN6CN(C5)C(=O)CCSC[C@H](NC(=O)[C@@H](CC(=O)O)NC(=O)[C@H](Cc5cccc7ccccc57)NC(=O)[C@@H]5CCCN5C4=O)C(=O)N[C@@H](CCSC)C(=O)N[C@@H](CCCCNC(=N)N)C(=O)N[C@@H](CC(=O)O)C(=O)N[C@@H](Cc4c[nH]c5ccccc45)C(=O)N[C@@H](CO)C(=O)N[C@@H]([C@@H](C)O)C(=O)N4CCC[C@H]4C(=O)N4C[C@H](O)C[C@H]4C(=O)N[C@@H](Cc4c[nH]c5ccccc45)C(=O)N[C@H](C(N)=O)CSCCC6=O)CCOCCOCCOCCn4cc(CCC(=O)NCCCC[C@H]5NC(=O)[C@H](CCC(=O)O)NC(=O)[C@H](CCC(=O)O)NC(=O)[C@H](CC(C)(C)C)NC(=O)[C@@H](NC(C)=O)CSCCC(=O)N6CN7CN(C6)C(=O)CCSC[C@H](NC(=O)[C@H](Cc6ccc(O)cc6)NC(=O)[C@@H]6CCCN6C5=O)C(=O)N[C@@H](Cc5ccccc5)C(=O)N[C@@H](C)C(=O)N[C@@H](CC(=O)O)C(=O)N5CCC[C@H]5C(=O)N[C@@H](Cc5ccc(O)cc5)C(=O)N[C@@H](CCCC)C(=O)N[C@H](C(N)=O)CSCCC7=O)nn4)nn3)C(=O)N3CCC[C@H]3C(=O)N[C@@H](Cc3ccc(O)cc3)C(=O)N2)C(=O)CCSC[C@@H](C(N)=O)NC1=O,rat,"intravenous, 2 mg/kg",2.1
[2H]C([2H])([2H])n1cc2cc(Nc3nc(=O)n(Cc4ncn(C)n4)c(=O)n3Cc3cc(F)c(F)cc3F)c(Cl)cc2n1,male Sprague-Dawley rat,"oral, 25 mg/kg",3.39
CCN1CC2(CCN(CCc3cc(F)ccc3F)CC2)O[C@H](C)C1=O,Wistar rat,"intraperitoneal, 3 mg/kg, single dose",0.333
COC(=O)C(NC(=O)c1cn(CCCCCF)c2ccccc12)C(C)(C)C (centres unmarked),male Sprague-Dawley rat,"subcutaneous, 100 µg/kg",10.3
